Screening data deposited in PubChem BioAssay by several laboratories.
Compounds with a hit are over-represented: about 7.1% of the library has one in this group of screens.
Lung fibro prol: antiproliferative effect on LL 47 fibroblasts – human, LL 47 cells, CellTiter-Glo luminescence, primary screen | LL 47 human lung fibroblast viability, ATP luminescence; hits give low values | AID 719, 2007 | viability, % at 10 µM | hit rate 1.1% among 85,000;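 active means viability at or below 50% in the single dose screen; inactive means viability above 50%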;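 further: compound exposure lasted 72 h before the ATP readout; 100% = median luminescence of untreated cell-only wells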
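test system = LL 47 human lung fibroblasts | amount = 1,150 fibroblasts seeded per well | medium = 15% FBS in IMEM | times = overnight cell rest, 72 h compound treatment at 37 °C | measured by = CellTiter-Glo luminescence measuring cellular ATP | read-out = viability percentage against median untreated-cell control | benchmarks = cell-only wells, no compound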
H69AR inhibit: proliferation blockers of H69AR lung cancer cells, primary screen, cell-based, human, 86K library; H69AR lung tumor viability, ATP luminescence, 72 h; hits give low values; viability, % at 10 µM; hit rate 6% among 85,000; AID 598, 2007;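 active means viability at or below 40%; inactive means viability above 40%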;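 further: multidrug resistant small cell line overexpressing MRP-1 efflux transporter; 100% = mean luminescence of untreated control wells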
Cav32 inh: Cav3.2 calcium influx blockers – cell-based, Fluo-4 calcium fluorescence, FDSS, MLSMR library, primary screen | AID 449739, 2010 | B-score at 10 µM | Cav3.2-expressing cells; hits give low values | hit rate 4% among 100,000 | Voltage-dependent T-type calcium channel subunit alpha-1H (Homo sapiens), O95180;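 active means single-dose well whose peak fluorescence ratio is a statistical outlier from its plate by either plate-standardised score or position-corrected B-score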
HCT116 PTEN-null: growth suppression of PTEN-null HCT116, primary screen, cell-based, CellTiter-Glo; HCT116 PTEN-null viability, 60 h; hits give low values; viability, % at 10 µM; hit rate 1.2% among 140,000;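 active means viability at or below a set limit, 4 SD under the median of all tested compounds, cut at about 3.7% in these data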;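 further: PTEN knockout HCT116 line with beta catenin targeted HCT116 as companion control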
bCat KO growth: primary screen for growth suppressors in beta-catenin knockout HCT116 cells (colon tumor, human); HCT116 beta-catenin knockout viability, CellTiter-Glo, 60 h; hits give low values; viability, % at 10 µM; hit rate 1.5% among 140,000; AID 818, 2007;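 active means viability at or under a set limit, the compound median less 4 SD, cut at about 6% in these data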;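 further: 0% = Hyamine 1622 control at 20 µM and 100% = untreated cell control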
HUVEC inhibit: inhibitors of HUVEC proliferation, primary screen, cell-based, 384-well; hit rate 1.1% among 86,000; viability, % at 10 µM (by protocol); AID 648, 2007; CellTiter-Glo luminescence, 72 h; hits give low values;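 active means viability at or below 30%; inactive means viability above 30%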;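 further: 100% = median luminescence of DMSO-only cell control wells on each plate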
The depositor's hits bear a star; x = no result given.

SMILES | Lung fibro prol | H69AR inhibit | Cav32 inh | HCT116 PTEN-null | bCat KO growth | HUVEC inhibit
COCCNC(=S)N1CCOCC1 | x | x | x | 92 | 88 | x
Cc1cccc(-c2nnc(NC(=O)c3ccc(Cl)cc3)o2)c1 | 106 | 25* | -4.4* | 6 | 29 | 3.2*
CCCCn1c(NC(=O)c2ccccc2)nc2ccccc21 | 48* | 14* | -1.1 | 12 | 17 | 70
COc1ccccc1-c1cc(C(F)(F)F)nc(S(=O)(=O)CCCC(=O)O)n1 | 91 | 52 | -0.22 | 80 | 73 | 96
O=C(CSc1nnnn1C1CCCCC1)NCCc1ccccc1 | 103 | 96 | 1.6 | 105 | 103 | 105
Cc1nc(N2CCN(Cc3nc4ccccc4[nH]3)CC2)c2oc3ccccc3c2n1 | 88 | 36* | 0.77 | 43 | 47 | 72
COC(=O)CSc1nc2cc(OC)ccc2cc1C#N | 89 | 75 | 0.53 | 27 | 18 | 72
O=C(NCCO)c1c(O)c2cccc3c2n(c1=O)CC3 | 97 | x | -0.075 | 99 | 88 | 91
Cc1nn(CC(=O)Nc2cccc(S(N)(=O)=O)c2)c(C)c1[N+](=O)[O-] | x | x | x | 100 | 98 | x
Cc1cccc(C)c1NC(=O)CSc1nnc(Cn2nnc(-c3ccccc3)n2)n1-c1ccccc1 | 91 | x | -6.2* | 62 | 85 | 84
Nc1[nH]n2c(=O)c3c(nc2c1N=Nc1ccc(Cl)cc1)CCCC3 | x | x | -8.7* | 10 | 11 | x
COc1ccc(C)cc1NC(=O)CN1C(=O)c2cccc3cccc1c23 | 55 | 28* | 0.029 | 62 | 76 | 47
O=C(/C=C/c1ccoc1)c1ccccc1O | x | x | x | 78 | 78 | x
Cc1cc(C)c(NC(=O)c2ccc(CNS(=O)(=O)c3cc(C(F)(F)F)ccc3Cl)cc2)c(C)c1 | x | x | x | 67 | 74 | x
Cc1ccc(S(=O)(=O)Oc2ccc(/C=C(/NC(=O)c3ccccc3)C(=O)Nc3ccccc3)cc2)cc1 | 104 | 32* | -5* | 94 | 86 | 82
COc1cccc(C(=O)N2CCCc3ccccc32)c1 | 88 | 99 | 0.085 | 92 | 102 | 89
Cc1cc2cc(CNC(=O)Cc3cccs3)ccc2n1C | 107 | 38* | -4.2* | x | x | 61
N#Cc1c(NC(=O)CN2C(=O)c3ccccc3C2=O)oc(-c2ccccc2)c1-c1ccccc1 | 106 | 89 | -4* | x | x | 100
COc1cccc(NS(=O)(=O)c2c(C)n(C)c(=O)n(C)c2=O)c1 | 99 | 87 | -0.04 | 79 | 73 | 93
CS(=O)(=O)N(CC(=O)N1CCN(c2ccccc2)CC1)c1cc(C(F)(F)F)ccc1Cl | 102 | 86 | -4.3* | 79 | 93 | 110
CC(=O)Nc1ccc(NC(=O)Cc2ccc(S(=O)(=O)N3CCCCC3)s2)cc1 | x | x | x | 82 | 88 | x
O=C(Oc1cccc2cccnc12)c1ccc(Br)o1 | 97 | 83 | 0.04 | 70 | 84 | 93
Cc1cc(C)n(S(=O)(=O)/C=C/c2ccccc2)n1 | 26* | 1.1* | 1.5 | 89 | 94 | 76
Fc1ccc(C(CCCn2nnc(-c3cccnc3)n2)c2ccc(F)cc2)cc1 | 104 | 84 | -4.2* | 39 | 48 | 73
CC(C)(C)c1ccc(OC(=O)c2ccc3snnc3c2)cc1 | x | x | x | 95 | 95 | x
SMILES | Lung fibro prol | H69AR inhibit | Cav32 inh | HCT116 PTEN-null | bCat KO growth | HUVEC inhibit
COc1ccc(C(=O)N2N=C3CC(C)(C)OCC3C2c2ccccc2)cc1 (stereo not drawn) | x | x | x | 89 | 98 | x
N#Cc1ccc(CSc2nnc(-c3ccccn3)n2-c2ccccc2)cc1 | 90 | 68 | 1.3 | 83 | 85 | 85
O=S(=O)(NC1CCCCCC1)c1ccc(Br)s1 | 86 | 85 | -4.9* | 88 | 96 | 88
COCCCNC(=O)CCc1nc2cccnc2n1Cc1ccccc1 | 105 | 90 | -0.059 | 100 | 100 | 93
COc1ccc(-c2oc3ncn(CCN4CCOCC4)c(=N)c3c2-c2ccc(OC)cc2)cc1 | 85 | 16* | -0.45 | 27 | 32 | 65
COc1ccc(-c2cc(C(F)(F)F)nc(SCCC(=O)NCc3ccccc3)n2)cc1 | 99 | 57 | -5.7* | 95 | 99 | 93
COC(=O)c1ccc2c(c1)NC(=O)C1CCCN21 (stereo not drawn) | 94 | 73 | -4.3* | 94 | 98 | 92
O=C1C=C(O)CC(c2ccco2)C1 (stereo not drawn) | 98 | 93 | 0.59 | 110 | 96 | 90
Cc1ccc(Cn2c(-c3nonc3N)nc3ccccc32)cc1 | x | x | -0.61 | 80 | 83 | x
C=CCc1cccc(CNc2c(C)n(C)n(-c3ccccc3)c2=O)c1O | 95 | 94 | -4* | 78 | 66 | 95
CCN(CC)P1(=O)OC(c2cc(OC)c(OC)c(OC)c2)=Nc2c1c(C)nn2-c1ccccc1 (stereo not drawn) | 83 | 28* | -1.6 | 101 | 93 | 89
Cc1ccc2nc(NCCO)nc(-c3ccccc3)c2c1 | 76 | 25* | x | 41 | 47 | 69
CC(C)C(=O)NC(c1ccccc1)c1cc([N+](=O)[O-])c2cccnc2c1O (stereo not drawn) | x | x | x | 7 | 4.1* | x
O=C(NCC1CCCO1)C(c1cccs1)N(C(=O)c1ccc(CN2CCOCC2)o1)c1ccc(Cl)cc1 (stereo not drawn) | x | x | x | 91 | 92 | x
CC(C)CSc1nc2c(c(=O)[nH]c(=O)n2C)n1CC(O)COc1cccc2ccccc12 (stereo not drawn) | 91 | 32* | 0.41 | 68 | 68 | 79
Cc1ccc(-n2c(SCC(=O)NCC3CCCO3)nc3n[nH]c(C)c3c2=N)cc1Cl (stereo not drawn) | 86 | 59 | 1.5 | 66 | 60 | 69
C/C(=N/NC(=O)c1ccoc1C)c1cccc(NC(=O)C2CC2)c1 | x | x | x | 100 | 98 | x
C=CCN1C(=Nc2cccnc2)SCC1(O)c1ccc(C)cc1 (stereo not drawn) | 86 | 34* | -0.022 | 27 | 20 | 1.8*
Cc1ccc(OCc2nnc(SCC(=O)c3ccccc3)n2Cc2ccco2)cc1 | x | x | -4.5* | 73 | 66 | x
COc1ccccc1NC(=O)c1nnn(Cc2ccccc2)c1NC(=O)C(F)(F)F | 110 | 98 | -7.7* | 107 | 97 | 95
CNC(=O)c1nn(-c2ccc(C)cc2)ccc1=O | x | x | 1.2 | 89 | 98 | x
O=C(Oc1cccc2cccnc12)c1cccs1 | 3.4* | 1.6* | 0.0032 | 1.9* | 4.1* | 52
Nc1c(Cl)ncnc1N/N=C/c1ccc2ccccc2n1 | x | x | x | 3.0* | 5.1* | x
CC(C)(C)c1ccc(C(=O)NNC(=O)Cc2cccc3ccccc23)cc1 | 93 | 88 | -4.2* | 94 | 83 | 78
COCCCNCCOCCOc1ccc(Cl)cc1C(C)(C)C | x | x | x | 1.1* | 0.9* | x
COc1ccc(NC(=O)N(CCO)Cc2cc3c(C)cc(C)cc3[nH]c2=O)cc1 | 101 | 51 | -0.077 | 79 | 75 | 87
CC(=O)c1c(CC(=O)O)[nH]n(-c2nc3ccccc3s2)c1=O | 102 | 81 | 0.031 | 47 | 52 | 98
